Test results: ChEMBL document CHEMBL4316619 (Bioorg Med Chem Lett, 2019)
Calls of active or inactive are those of the source. No cut-off for these calls is given here.

Legend:
MDCK = assay: Cytotoxicity against MDCK cells assessed as reduction in cell viability measured after 48 hrs by CellTiter Glo assay; assay type: cell-based, Canis lupus familiaris; conditions: dog
Summary of the method: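 MDCK cells were incubated with compound under the conditions of the 48 h replication assay. Cytotoxicity was read with the CellTiter-Glo ATP viability assay. Follow-up viability testing used 5, 10, 50 and 100 μM.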

Influenza A virus [1] = assay: Antiviral activity against Influenza A virus (A/California/7/2009(H1N1)) infected in MDCK cells assessed as reduction in virus-induced cytopathic effect measured on day 5 by Celltiter-Glo luminescence assay; assay type: functional, organism-based; conditions: 120 h
Summary of the method: (§1)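 MDCK cells were infected with seasonal influenza A strains through NIAID resources and scored for protection from virus-induced cell death. Compounds were tested at four concentrations (0.8, 4, 20, 100 μM). EC50/EC90 (reduction of viral cell death) and CC50 (reduction of cell viability) were derived in μM, and SI50 = CC50/EC50.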

[2] = Cytotoxicity against MDCK cells assessed as reduction in cell viability measured on day 5 by Celltiter-Glo luminescence assay; assay type: cell-based, Canis lupus familiaris; conditions: dog, MDCK cells; summary of the method: as §1
[3] = molecular target: Luciferin 4-monooxygenase (Photinus pyralis) (UniProt P08659); assay: Effect on firefly luciferase activity expressed in 293 cells at 50 uM by luminescence assay; assay type: cell-based
Luciferin 4-monooxygenase (Photinus pyralis), sequence (P08659 whole entry): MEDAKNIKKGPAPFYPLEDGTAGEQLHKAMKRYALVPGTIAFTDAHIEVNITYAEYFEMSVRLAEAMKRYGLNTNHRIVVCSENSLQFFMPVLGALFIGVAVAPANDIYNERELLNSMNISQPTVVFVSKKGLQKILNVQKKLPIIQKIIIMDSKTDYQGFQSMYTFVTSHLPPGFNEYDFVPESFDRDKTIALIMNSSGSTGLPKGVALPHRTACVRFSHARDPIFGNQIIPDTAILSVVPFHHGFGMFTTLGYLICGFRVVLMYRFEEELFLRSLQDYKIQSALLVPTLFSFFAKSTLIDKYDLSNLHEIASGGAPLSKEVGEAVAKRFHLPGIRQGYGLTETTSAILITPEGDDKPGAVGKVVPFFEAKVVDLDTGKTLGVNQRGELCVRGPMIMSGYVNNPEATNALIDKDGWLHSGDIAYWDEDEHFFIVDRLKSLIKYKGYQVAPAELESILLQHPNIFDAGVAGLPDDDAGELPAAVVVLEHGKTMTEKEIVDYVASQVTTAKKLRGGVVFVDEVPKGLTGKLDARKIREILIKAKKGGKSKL

[4] = Stability of the compound in mouse liver microsomes assessed as parent compound remaining measured after 15 mins; assay type: ADME, Microsome; conditions: read-out: Stability
Summary of the method: (§2)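 Mouse liver microsomes; percent parent compound remaining measured at 0, 15 and 30 min.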

[5] = Stability of the compound in mouse liver microsomes assessed as parent compound remaining measured after 30 mins; assay type: ADME, Microsome; conditions: read-out: Stability; summary of the method: as §2
[6] = Apparent permeability across apical to basolateral side in human Caco2 cells measured after 2 hrs; assay type: ADME, cell-based; conditions: caco-2, 2 h
Summary of the method: (§3)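 Permeability was measured across Caco-2 monolayers in both directions, apical to basolateral and basolateral to apical. […] Runs were done with and without 3% BSA, and mass recovery (%) was reported for each direction. Efflux ratio = Papp B→A / Papp A→B.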

Influenza A virus [7] = assay: Antiviral activity against Influenza A virus A/PR/8/34 (H1N1) infected in MDCK cells assessed as 3-log reduction in virus titer measured after 48 hrs by hemagglutination assay; assay type: functional, A/Puerto Rico/8/1934(H1N1)
Summary of the method: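 MDCK cells were infected with A/PR/8/34 (H1N1) at MOI 0.1 and incubated with compound for 48 h. Supernatant virus was then quantified by hemagglutination assay and standard TCID50 analysis. The single-concentration screen used 10 μM and reports fold reduction in titer. Dose-response runs used triplicate cultures, with percent titer decrease back-calculated from TCID50.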

[8] = Apparent permeability across apical to basolateral side in human Caco2 cells measured after 2 hrs in presence of 3% BSA; assay type: ADME, cell-based; conditions: caco-2, 2 h; summary of the method: as §3
[9] = Apparent permeability across basolateral to apical side in human Caco2 cells measured after 2 hrs in presence of 3% BSA; assay type: ADME, cell-based; conditions: caco-2, 2 h; summary of the method: as §3
[10] = Apparent permeability across apical to basolateral side in human Caco2 cells assessed as drug recovery; assay type: ADME, cell-based; conditions: caco-2; summary of the method: as §3
[11] = Apparent permeability across basolateral to apical side in human Caco2 cells assessed as drug recovery in presence of 3% BSA; assay type: ADME, cell-based; conditions: caco-2; summary of the method: as §3
[12] = Tmax in C57BL/6 mouse plasma at 30 mg/kg, ip; assay type: ADME, organism-based; conditions: mouse, in vivo
Summary of the method: (§4)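 Male C57BL/6 mice, single intraperitoneal 30 mg/kg dose, N=3. Plasma, liver and lung concentrations followed over time to give concentration-time profiles, from which Tmax, Cmax, terminal t1/2, AUClast and AUCINF were derived.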

[13] = Terminal half life in C57BL/6 mouse plasma at 30 mg/kg, ip; assay type: ADME, organism-based; conditions: mouse, in vivo; summary of the method: as §4
[14] = Tmax in C57BL/6 mouse liver at 30 mg/kg, ip; assay type: ADME, organism-based; summary of the method: as §4
[15] = Terminal half life in C57BL/6 mouse liver at 30 mg/kg, ip; assay type: ADME, organism-based; conditions: read-out: beta t1/2 (converted); summary of the method: as §4
[16] = AUC (infinity) in C57BL/6 mouse liver at 30 mg/kg, ip; assay type: ADME, organism-based; design: dose 30 mg/kg, time infinity, route intraperitoneal
Summary of the method: (§5)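 Male C57BL/6 mice received a single intraperitoneal dose of 30 mg/kg (N=3). Compound concentrations were followed over time in plasma, liver and lung. Tmax, Cmax, terminal t1/2, AUClast and AUCINF were derived from the mean concentration-time profiles.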

[17] = Tmax in C57BL/6 mouse lung at 30 mg/kg, ip; assay type: ADME, organism-based; summary of the method: as §4
[18] = Cmax in C57BL/6 mouse lung at 30 mg/kg, ip; assay type: ADME, organism-based; design: dose 30 mg/kg, route intraperitoneal; summary of the method: as §5
[19] = Terminal half life in C57BL/6 mouse lung at 30 mg/kg, ip; assay type: ADME, organism-based; conditions: read-out: beta t1/2 (converted); summary of the method: as §4
[20] = AUClast in C57BL/6 mouse lung at 30 mg/kg, ip; assay type: ADME, organism-based; design: dose 30 mg/kg, route intraperitoneal, time 0 - last; summary of the method: as §5
[21] = Drug level in C57BL/6 mouse plasma at 30 mg/kg, ip measured at 0.083 hrs; assay type: ADME, organism-based; summary of the method: as §5
[22] = Drug level in C57BL/6 mouse plasma at 30 mg/kg, ip measured at 1 hrs; assay type: ADME, organism-based; summary of the method: as §4
[23] = Drug level in C57BL/6 mouse plasma at 30 mg/kg, ip measured at 2 hrs; assay type: ADME, organism-based; summary of the method: as §4
[24] = Drug level in C57BL/6 mouse plasma at 30 mg/kg, ip measured at 12 hrs; assay type: ADME, organism-based; summary of the method: as §4
[25] = Drug level in C57BL/6 mouse plasma at 30 mg/kg, ip measured at 24 hrs; assay type: ADME, organism-based; summary of the method: as §4
[26] = Drug level in C57BL/6 mouse liver at 30 mg/kg, ip measured at 0.25 hrs; assay type: ADME, organism-based; conditions: in vivo; summary of the method: as §5
[27] = Drug level in C57BL/6 mouse liver at 30 mg/kg, ip measured at 0.5 hrs; assay type: ADME, organism-based; conditions: in vivo; summary of the method: as §5
[28] = Drug level in C57BL/6 mouse liver at 30 mg/kg, ip measured at 2 hrs; assay type: ADME, organism-based; conditions: in vivo; summary of the method: as §5
[29] = Drug level in C57BL/6 mouse liver at 30 mg/kg, ip measured at 3 hrs; assay type: ADME, organism-based; conditions: in vivo; summary of the method: as §5
[30] = Drug level in C57BL/6 mouse liver at 30 mg/kg, ip measured at 8 hrs; assay type: ADME, organism-based; conditions: in vivo; summary of the method: as §5
[31] = Drug level in C57BL/6 mouse liver at 30 mg/kg, ip measured at 24 hrs; assay type: ADME, organism-based; conditions: in vivo; summary of the method: as §5
[32] = Drug level in C57BL/6 mouse liver at 30 mg/kg, ip measured at 48 hrs; assay type: ADME, organism-based; conditions: in vivo; summary of the method: as §5
[33] = Drug level in C57BL/6 mouse lung at 30 mg/kg, ip measured at 0.083 hrs; assay type: ADME, organism-based; conditions: in vivo; summary of the method: as §5
[34] = Drug level in C57BL/6 mouse lung at 30 mg/kg, ip measured at 0.25 hrs; assay type: ADME, organism-based; conditions: in vivo; summary of the method: as §5
[35] = Drug level in C57BL/6 mouse lung at 30 mg/kg, ip measured at 0.5 hrs; assay type: ADME, organism-based; conditions: in vivo; summary of the method: as §5
[36] = Drug level in C57BL/6 mouse lung at 30 mg/kg, ip measured at 1 hrs; assay type: ADME, organism-based; conditions: in vivo; summary of the method: as §5
[37] = Drug level in C57BL/6 mouse lung at 30 mg/kg, ip measured at 3 hrs; assay type: ADME, organism-based; conditions: in vivo; summary of the method: as §5
[38] = Drug level in C57BL/6 mouse lung at 30 mg/kg, ip measured at 8 hrs; assay type: ADME, organism-based; conditions: in vivo; summary of the method: as §5
[39] = Drug level in C57BL/6 mouse lung at 30 mg/kg, ip measured at 12 hrs; assay type: ADME, organism-based; conditions: in vivo; summary of the method: as §5
[40] = Toxicity in C57BL/6 mouse assessed as effect on liver at 30 mg/kg, ip; assay type: organism-based; conditions: in vivo

COc1cc(-c2ccnc3c2c(C)nn3-c2ccc(C(F)(F)F)cc2)ccc1O
Activity (MDCK): Non-Toxic
EC50 (Influenza A virus [1]): 700 nM
EC90 (Influenza A virus [1]): > 50 µM
CC50 at 5 day [2]: 19.8 to 27.8 µM
Activity [3]: inactive
remaining at 0.25 h [4]: 66%
remaining at 0.5 h [5]: 45%
Papp [6]: 0.1 ×10⁻⁶ cm/s
TCID50 (Influenza A virus [7]): 1.6 µM
Papp [8]: 0.22 ×10⁻⁶ cm/s
Papp [9]: 0.27 ×10⁻⁶ cm/s
Drug recovery [10]: 5%
Drug recovery [11]: 81%
Tmax [12]: 15 min
beta t1/2 [13]: 4.6 h
Tmax [14]: 15 min
half-life [15]: 282 min
AUC(0-inf) [16]: 80300 ng·h/mL
Tmax [17]: 15 min
Cmax [18]: 18600 ng/mL
half-life [19]: 270 min
AUC(0-t) [20]: 53900 ng·h/mL
concentration at 0.083 h [21]: 2950 nM
concentration at 1 h [22]: 5.12 µM
concentration at 2 h [23]: 2530 nM
concentration at 12 h [24]: 209 nM
concentration at 24 h [25]: 20 nM
Drug uptake [26]: 124197 nmol/kg
Drug uptake [27]: 62599 nmol/kg
Drug uptake [28]: 18413 nmol/kg
Drug uptake [29]: 10058 nmol/kg
Drug uptake [30]: 5058 nmol/kg
Drug uptake [31]: 224 nmol/kg
Drug uptake [32]: 23 nmol/kg
Drug uptake [33]: 20891 nmol/kg
Drug uptake [34]: 46490 nmol/kg
Drug uptake [35]: 36057 nmol/kg
Drug uptake [36]: 26592 nmol/kg
Drug uptake [37]: 10951 nmol/kg
Drug uptake [38]: 3931 nmol/kg
Drug uptake [39]: 1741 nmol/kg
Activity [40]: Non-Toxic
